In the array DNA melting data of Ke et al. (doi:10.1101/2024.01.08.574731) one finds folding enthalpy and Tm data, which are given here for 76 sequences.

A short description of series [1]: folding enthalpy; higher = less favourable; fluorescence melt of hairpins on a sequencing array, two-state fit. As to conditions: sodium 0.088 M. Summed up: (§1)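 Cy3 fluorescence of library hairpins on a sequenced MiSeq flow cell, with annealed Cy3 and quencher oligos, was imaged in 50 mM Na-HEPES pH 8.0, 25 mM NaCl in 2.5 °C steps up to 60 °C. Signals were normalised to pre-quench Cy3 and to control variants. Melting temperature and folding enthalpy came from bootstrapped two-state fits, inverse-variance combined over four replicates. Fitted temperatures were raised by 9.35 °C to match UV melts.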

Series [2] in a line: melting temperature; fluorescence melt of hairpins on a sequencing array, two-state fit, raised by 9.35 °C to match UV melts. As to conditions: sodium 0.088 M. A digest of the protocol:
as §1

Regarding GCGCGTGGAAACGTGCGC ((((..(....)..)))), the folding enthalpy in series [1] was -40.5 kcal/mol. Besides, the Tm in series [2] was found to be 64.7 °C.
Taken in the same sequence, the figures for GCGCTAACGAAAGTTCGC (((..(((....)))))) were -21.8 kcal/mol and 45.4 °C.
Taken in the same sequence, the figures for GCGCTACGAAAGTATCGC (((.(((....))).))) were -42.1 kcal/mol and 53.9 °C.
Regarding GCGCTCCGAAAGGACGC (((.(((....)))))), the folding enthalpy in series [1] is -33.6 kcal/mol. Also, the Tm in series [2] is 60 °C.
The corresponding values for GCGCTCGAAAGAGGCGC ((((((....))).))) are -29.2 kcal/mol and 67.4 °C.
Consider GCGCTCGAAAGAGGTCGC ((((((....)))..))), for which the folding enthalpy in series [1] is -25.2 kcal/mol. The Tm in series [2] amounted to 47.9 °C.
With GCGCTGCGAAAGCACAGC ((..(((....)))..)), in series [1], the folding enthalpy is -17.6 kcal/mol. In addition, the Tm in series [2] worked out at 49.9 °C.
Taken in the same sequence, the figures for GCGCTGCGAAAGCATCGC (((.(((....))).))) were -60.2 kcal/mol and 58.6 °C.
For GCGCTGCGAAAGCTCCGC (((..((....))..))), in series [1], the folding enthalpy is -20.5 kcal/mol. In addition, in series [2], the Tm came out at 49.4 °C.
As for GCGCTGCGAAAGCTGGGC ((.(.((....)).).)), the folding enthalpy in series [1] is -24.4 kcal/mol. Besides, in series [2], the Tm stood at 62.4 °C.
Taken in the same sequence, the figures for GCGCTGCGAAAGCTGTGC ((.(.((....)).).)) were -34.4 kcal/mol and 59.5 °C.
For the sequence GCGCTGGGAAACCGGTGC ((.(.((....)).).)), in series [1], the folding enthalpy was -42.6 kcal/mol. In addition, the Tm in series [2] was determined as 51.5 °C.
Taken in the same sequence, the figures for GCGCTTCGAAAGAAACGC (((.(((....))).))) were -38.8 kcal/mol and 54.5 °C.
The corresponding values for GCGCTTGGAAACAAGTGC ((.((((....)))).)) are -50.5 kcal/mol and 56.9 °C.
For the sequence GCGCTTGGAAACGAGCGC (((((.(....).))))), the folding enthalpy in series [1] is -52.1 kcal/mol. Further, the Tm in series [2] stood at 63.8 °C.
The corresponding values for GCGCTTGGAAACGAGTGC ((.((.(....).)).)) are -32.8 kcal/mol and 46.1 °C.
Regarding GCGCTTTCGAAAGAACGC (((..(((....)))))), the folding enthalpy in series [1] is -34.8 kcal/mol. Besides, the Tm in series [2] worked out at 40.1 °C.
Turning to GCGGAACACCGC ((((....)))), the folding enthalpy in series [1] is -23.2 kcal/mol. For the same sequence, in series [2], the Tm stood at 54.6 °C.
The corresponding values for GCGGAACTCCGC ((((....)))) are -25.7 kcal/mol and 54.9 °C.
Taken in the same sequence, the figures for GCGGAAGGAAACCTCCGC (((((.(....).))))) were -33.2 kcal/mol and 54.1 °C.
Taken in the same sequence, the figures for GCGGAAGGAAACTCCCGC ((((.((....)).)))) were -36.2 kcal/mol and 50 °C.
As to GCGGAAGGAAACTTCTGC ((.((((....)))).)), in series [1], the folding enthalpy was -44.6 kcal/mol. Besides, in series [2], the Tm stood at 51.4 °C.
The corresponding values for GCGGACGAAAGTCACCGC ((((((....)))..))) are -29.5 kcal/mol and 51.5 °C.
As for GCGGACGAAAGTCCTCGC ((((((....)))..))), the folding enthalpy in series [1] is -14.4 kcal/mol. Further, the Tm in series [2] came to 51.2 °C.
As to GCGGACGAAAGTCTCCGC ((((((....)))..))), in series [1], the folding enthalpy is -25.7 kcal/mol. For the same sequence, the Tm in series [2] came to 51.3 °C.
Taken in the same sequence, the figures for GCGGACGGAAACGCCCAC (.((.((....)).)).) were -18.9 kcal/mol and 36.6 °C.
With GCGGAGACGAAAGTCCGC (((..(((....)))))), in series [1], the folding enthalpy was -32 kcal/mol. Also, in series [2], the Tm worked out at 58.5 °C.
The corresponding values for GCGGAGAGCCGC ((((....)))) are -17.4 kcal/mol and 54.4 °C.
On to GCGGAGCGAAAGCTAAGC ((..(((....)))..)), for which, in series [1], the folding enthalpy is -12.8 kcal/mol. In addition, the Tm in series [2] was 54 °C.
Taken in the same sequence, the figures for GCGGAGCGAAAGCTATGC ((..(((....)))..)) were -16.5 kcal/mol and 44.5 °C.
The corresponding values for GCGGAGCGAAAGCTTCGC (((.(((....))).))) are -31.2 kcal/mol and 68.6 °C.
For the sequence GCGGAGCGAAAGCTTGGC ((..(((....)))..)), the folding enthalpy in series [1] is -13.5 kcal/mol. The Tm in series [2] turned out to be 39.4 °C.
The corresponding values for GCGGAGCTCCGC ((((....)))) are -20.9 kcal/mol and 55.2 °C.
On to GCGGAGTACCGC ((((....)))), for which the folding enthalpy in series [1] was -24.2 kcal/mol. Besides, in series [2], the Tm is 55.9 °C.
GCGGATCGCCGC ((((....)))): the folding enthalpy in series [1] was -19.9 kcal/mol. The Tm in series [2] worked out at 55.6 °C.
For the sequence GCGGATGCCGC ((((...)))), the folding enthalpy in series [1] was -10.5 kcal/mol. The Tm in series [2] turned out to be 58.8 °C.
Taken in the same sequence, the figures for GCGGATGGAAACACCCGC ((((.((....)).)))) were -42.9 kcal/mol and 53 °C.
In the case of GCGGATGGAAACATTCGC (((.(((....))).))), the folding enthalpy in series [1] is -43.5 kcal/mol. Besides, the Tm in series [2] was determined as 55.1 °C.
In the case of GCGGATTCGAAAGAACGC (((..(((....)))))), the folding enthalpy in series [1] is -27.2 kcal/mol. For the same sequence, in series [2], the Tm amounted to 45.1 °C.
Taken in the same sequence, the figures for GCGGATTGCCGC ((((....)))) were -11.3 kcal/mol and 53.7 °C.
Take GCGGCAAGCCGC ((((....)))): the folding enthalpy in series [1] was -28.3 kcal/mol. In series [2], the Tm was determined as 68.1 °C.
In the case of GCGGCAGGAAACTACCGC ((((.((....)).)))), in series [1], the folding enthalpy is -41.2 kcal/mol. For the same sequence, the Tm in series [2] is 53.1 °C.
Taken in the same sequence, the figures for GCGGCAGGAAACTGTCGC (((.(((....))).))) were -38.1 kcal/mol and 67.3 °C.
For GCGGCCCCCCGC ((((....)))), in series [1], the folding enthalpy is -23.8 kcal/mol. In series [2], the Tm came to 55 °C.
The corresponding values for GCGGCCGGAAACGACCGC ((((.((....)).)))) are -34.9 kcal/mol and 67.2 °C.
The corresponding values for GCGGCCTCCGC ((((...)))) are -17.7 kcal/mol and 61.8 °C.
The corresponding values for GCGGCCTCGAAAGAGCGC (((..(((....)))))) are -25.6 kcal/mol and 52.7 °C.
Regarding GCGGCGACGAAAGTCCGC (((..(((....)))))), in series [1], the folding enthalpy was -17.8 kcal/mol. The Tm in series [2] is 55.6 °C.
Taken in the same sequence, the figures for GCGGCGCCCGC ((((...)))) were -15.9 kcal/mol and 60.9 °C.
The corresponding values for GCGGCTGACCGC ((((....)))) are -24.3 kcal/mol and 58.1 °C.
Regarding GCGGCTGCGAAAGCACGC (((..(((....)))))), the folding enthalpy in series [1] was -16.6 kcal/mol. Besides, in series [2], the Tm was 57.9 °C.
Consider GCGGCTTCCCGC ((((....)))), for which the folding enthalpy in series [1] was -26.3 kcal/mol. Besides, in series [2], the Tm worked out at 58.2 °C.
For GCGGCTTCGAAAGAACGC (((..(((....)))))), in series [1], the folding enthalpy was -21.4 kcal/mol. The Tm in series [2] was found to be 44.6 °C.
The corresponding values for GCGGGAAACCGC ((((....)))) are -22.9 kcal/mol and 67.3 °C.
The corresponding values for GCGGGAAGCCGC ((((....)))) are -18.4 kcal/mol and 61.6 °C.
The corresponding values for GCGGGAATCCGC ((((....)))) are -27.9 kcal/mol and 68.3 °C.
On to GCGGGACCCGC ((((...)))), for which the folding enthalpy in series [1] was -24.5 kcal/mol. The Tm in series [2] was 55.9 °C.
The corresponding values for GCGGGACGAAAGTCCGC (((.(((....)))))) are -23.1 kcal/mol and 69.2 °C.
GCGGGAGCCGC ((((...)))): the folding enthalpy in series [1] was -9.67 kcal/mol. The Tm in series [2] was found to be 54.9 °C.
As for GCGGGAGGAAACTTCCGC ((((.((....)).)))), the folding enthalpy in series [1] was -40.1 kcal/mol. In addition, the Tm in series [2] stood at 58.6 °C.
For GCGGGCACGAAAGTGCGC (((..(((....)))))), the folding enthalpy in series [1] is -10.2 kcal/mol. In addition, the Tm in series [2] amounted to 52.5 °C.
As to GCGGGCCCCGC ((((...)))), the folding enthalpy in series [1] was -22.2 kcal/mol. Besides, the Tm in series [2] is 62.2 °C.
The corresponding values for GCGGGCGAAAGCCAACGC ((((((....)))..))) are -22.4 kcal/mol and 65.3 °C.
Turning to GCGGGCGAAAGCCACCGC ((((((....)))..))), the folding enthalpy in series [1] was -17.4 kcal/mol. For the same sequence, in series [2], the Tm came out at 59.2 °C.
The corresponding values for GCGGGCGAAAGCCCACGC ((((((....)))..))) are -14 kcal/mol and 65.5 °C.
In the case of GCGGGCGAAAGCCCTCGC ((((((....)))..))), the folding enthalpy in series [1] is -13.1 kcal/mol. Moreover, the Tm in series [2] came out at 50 °C.
The corresponding values for GCGGGCGAAAGCCTACGC ((((((....)))..))) are -18.8 kcal/mol and 61.5 °C.
The corresponding values for GCGGGCGCCGC ((((...)))) are -9.79 kcal/mol and 60.6 °C.
Regarding GCGGGCTCCCGC ((((....)))), the folding enthalpy in series [1] is -23.8 kcal/mol. Moreover, the Tm in series [2] amounted to 66 °C.
Taken in the same sequence, the figures for GCGGGCTGCCGC ((((....)))) were -19.5 kcal/mol and 60.9 °C.
The corresponding values for GCGGGGCGAAAGCCGTGC ((..(((....)))..)) are -27.3 kcal/mol and 62.5 °C.
On to GCGGGGCGAAAGCCTGGC ((..(((....)))..)), for which the folding enthalpy in series [1] is -19.2 kcal/mol. Further, the Tm in series [2] worked out at 57.8 °C.
As to GCGGGGCGAAAGCGCGGC ((.(.((....)).).)), the folding enthalpy in series [1] is -27.6 kcal/mol. In series [2], the Tm was found to be 62.5 °C.
Taken in the same sequence, the figures for GCGGGGCGAAAGCTACGC (((..((....))..))) were -27.3 kcal/mol and 68.6 °C.
Regarding GCGGGGCGAAAGCTCTGC ((.(.((....)).).)), the folding enthalpy in series [1] is -21.9 kcal/mol. The Tm in series [2] was 61.9 °C.
On to GCGGGGGCCCGC ((((....)))), for which the folding enthalpy in series [1] is -38.8 kcal/mol. In addition, the Tm in series [2] is 56 °C.
